Laboratory results reported in ChEMBL document CHEMBL2311404, “Synthesis, antibacterial activity and docking of 14-membered 9-O-(3-arylalkyl) oxime 11,12-cyclic carbonate ketolides” (2013).
≈ marks a conversion by molar mass, not a printed value.

What was measured:
Type in all cases: functional
[1] = test system: Streptococcus pneumoniae; assay: Ratio of clarithromycin MIC to compound MIC for penicillin-susceptible Streptococcus pneumoniae PU 09 expressing mef gene
[2] = test system: Streptococcus pneumoniae; assay: Ratio of clarithromycin MIC to compound MIC for penicillin-resistant, constitutive MLS-resistant Streptococcus pneumoniae PU 11 expressing erm and mef genes
[3] = test system: Streptococcus pneumoniae; assay: Antibacterial activity against penicillin-susceptible, constitutive MLS-resistant Streptococcus pneumoniae PU 27 expressing erm gene by broth microdilution method
Outline: (§1)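 Clinical isolates confirmed by 16S rDNA sequencing. MIC determined by broth microdilution following CLSI recommendations. Quality-control strains were S. aureus ATCC 29213 and S. pneumoniae ATCC 49619. Azithromycin and clarithromycin were run in parallel as reference agents.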

[4] = test system: Streptococcus pyogenes; assay: Ratio of clarithromycin MIC to compound MIC for constitutive MLS-resistant Streptococcus pyogenes A2
[5] = test system: Staphylococcus epidermidis; assay: Ratio of azithromycin MIC to compound MIC for methicillin-susceptible, inducible MLS-resistant Staphylococcus epidermidis E 1
[6] = test system: Streptococcus pneumoniae; assay: Antibacterial activity against erythromycin-sensitive Streptococcus pneumoniae ATCC 49619 by broth microdilution method
Outline: (§2)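 MIC by broth microdilution following CLSI recommendations. Clinical isolates were identified by 16S rDNA sequencing and labeled by genotype and phenotype. S. aureus ATCC 29213 and S. pneumoniae ATCC 49619 served as control strains, with azithromycin and clarithromycin as reference agents.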

[7] = test system: Staphylococcus epidermidis; assay: Ratio of clarithromycin MIC to compound MIC for methicillin-susceptible, inducible MLS-resistant Staphylococcus epidermidis E 1
[8] = test system: Staphylococcus haemolyticus; assay: Ratio of clarithromycin MIC to compound MIC for methicillin-resistant, constitutive MLS-resistant, coagulase-deficient Staphylococcus haemolyticus PU 19 expressing ermA gene
[9] = test system: Staphylococcus epidermidis; assay: Antibacterial activity against methicillin-resistant, constitutive MLS-resistant Staphylococcus epidermidis E 2 by broth microdilution method; outline: as §1
[10] = test system: Streptococcus pneumoniae; assay: Antibacterial activity against penicillin-resistant, constitutive MLS-resistant Streptococcus pneumoniae PU 11 expressing erm and mef genes by broth microdilution method; outline: as §1
[11] = test system: Streptococcus pyogenes; assay: Antibacterial activity against constitutive MLS-resistant Streptococcus pyogenes A2 by broth microdilution method; outline: as §1
[12] = test system: Staphylococcus haemolyticus; assay: Antibacterial activity against methicillin-resistant, constitutive MLS-resistant, coagulase-deficient Staphylococcus haemolyticus PU 19 expressing ermA gene by broth microdilution method; outline: as §1
[13] = test system: Staphylococcus epidermidis; assay: Antibacterial activity against methicillin-susceptible, inducible MLS-resistant Staphylococcus epidermidis E 1 by broth microdilution method; outline: as §1
[14] = test system: Staphylococcus haemolyticus; assay: Ratio of azithromycin MIC to compound MIC for methicillin-resistant, constitutive MLS-resistant, coagulase-deficient Staphylococcus haemolyticus PU 19 expressing ermA gene
[15] = test system: Streptococcus dysgalactiae; assay: Ratio of clarithromycin MIC to compound MIC for erythromycin-resistant Streptococcus dysgalactiae A1 expressing efflux pump
[16] = test system: Staphylococcus aureus; assay: Antibacterial activity against erythromycin-susceptible Staphylococcus aureus ATCC 29213 by broth microdilution method; outline: as §2
[17] = test system: Staphylococcus aureus; assay: Antibacterial activity against methicillin-resistant, inducible MLS-resistant Staphylococcus aureus PU 32 expressing ermA gene by broth microdilution method; outline: as §1
[18] = test system: Staphylococcus hominis; assay: Antibacterial activity against methicillin-resistant, inducible MLS-resistant, coagulase-deficient Staphylococcus hominis E 3 by broth microdilution method; outline: as §1
[19] = test system: Staphylococcus epidermidis; assay: Ratio of clarithromycin MIC to compound MIC for methicillin-resistant, constitutive MLS-resistant Staphylococcus epidermidis E 2
[20] = test system: Streptococcus pyogenes; assay: Antibacterial activity against erythromycin-susceptible Streptococcus pyogenes A3 by broth microdilution method; outline: as §2
[21] = test system: Staphylococcus epidermidis; assay: Ratio of azithromycin MIC to compound MIC for methicillin-resistant, constitutive MLS-resistant Staphylococcus epidermidis E 2
[22] = test system: Streptococcus pyogenes; assay: Ratio of azithromycin MIC to compound MIC for constitutive MLS-resistant Streptococcus pyogenes A2
[23] = test system: Streptococcus pneumoniae; assay: Antibacterial activity against penicillin-susceptible Streptococcus pneumoniae PU 09 expressing mef gene by broth microdilution method; outline: as §2
[24] = test system: Staphylococcus hominis; assay: Ratio of clarithromycin MIC to compound MIC for methicillin-resistant, inducible MLS-resistant, coagulase-deficient Staphylococcus hominis E 3
[25] = test system: Streptococcus dysgalactiae; assay: Antibacterial activity against erythromycin-resistant Streptococcus dysgalactiae A1 expressing efflux pump by broth microdilution method; outline: as §1
[26] = test system: Staphylococcus hominis; assay: Ratio of azithromycin MIC to compound MIC for methicillin-resistant, inducible MLS-resistant, coagulase-deficient Staphylococcus hominis E 3
[27] = test system: Streptococcus pneumoniae; assay: Ratio of azithromycin MIC to compound MIC for penicillin-resistant, constitutive MLS-resistant Streptococcus pneumoniae PU 11 expressing erm and mef genes
[28] = test system: Staphylococcus aureus; assay: Antibacterial activity against methicillin-sensitive, inducible MLS-resistant Staphylococcus aureus PU 64 expressing ermA gene by broth microdilution method; outline: as §1
[29] = test system: Staphylococcus aureus; assay: Antibacterial activity against methicillin-resistant, constitutive MLS-resistant Staphylococcus aureus PU 20 expressing ermC gene by broth microdilution method; outline: as §1

Row | Compound | MIC [3] [µg/mL] | MIC [6] [µg/mL] | MIC [9] [µg/mL] | MIC [10] [µg/mL] | MIC [11] [µg/mL] | MIC [12] [µg/mL] | MIC [13] [µg/mL] | MIC [16] [µg/mL] | MIC [17] [µg/mL] | MIC [18] [µg/mL] | MIC [20] [µg/mL] | MIC [23] [µg/mL] | MIC [25] [µg/mL] | further results
1 | CC[C@H]1OC(=O)[C@H](C)C(=O)[C@H](C)[C@@H](O[C@@H]2O[C@H](C)C[C@H](N(C)C)[C@H]2O)[C@](C)(OC)C[C@@H](C)/C(=N\OCC#Cc2cncc3ccccc23)[C@H](C)[C@H]2OC(=O)O[C@@]21C | 0.064 (≈ 0.0806 µM) | ≤ 0.008 | 32 (≈ 40.3 µM) | 16 (≈ 20.2 µM) | 16 (≈ 20.2 µM) | 32 (≈ 40.3 µM) | 0.016 (≈ 0.0202 µM) | 0.016 (≈ 0.0202 µM) | 0.032 (≈ 0.0403 µM) | 0.064 (≈ 0.0806 µM) | ≤ 0.008 | 0.032 (≈ 0.0403 µM) | 0.016 (≈ 0.0202 µM) | Ratio [1]: 125; Ratio [2]: >8; Ratio [4]: >8; Ratio [5]: >16000; Ratio [7]: >16000; Ratio [8]: >8; Ratio [14]: >8; Ratio [15]: 500; Ratio [19]: >8; Ratio [21]: >8; Ratio [22]: >8; Ratio [24]: >4000; Ratio [26]: >4000; Ratio [27]: >8
2 | CC[C@H]1OC(=O)[C@H](C)[C@@H](O[C@H]2C[C@@](C)(OC)[C@@H](O)[C@H](C)O2)[C@H](C)[C@@H](O[C@@H]2O[C@H](C)C[C@H](N(C)C)[C@H]2O)[C@](C)(OC)C[C@@H](C)C(=O)[C@H](C)[C@@H](O)[C@]1(C)O [CLARITHROMYCIN] | 1 (≈ 1.34 µM) | 0.032 (≈ 0.0428 µM) | > 256 | > 256 | > 256 | > 256 | > 256 | 0.25 (≈ 0.334 µM) | 1 (≈ 1.34 µM) | > 256 | 0.032 (≈ 0.0428 µM) | 4 (≈ 5.35 µM) | 8 (≈ 10.7 µM) | MIC [28]: 2 µg/mL (≈ 2.67 µM); MIC [29]: > 256 µg/mL
